# High-throughput results from PubChem BioAssay.
# This is a sample that favours compounds with a hit; in the whole collection about 1.3% have one here.
# NR2E3 ag-1 = NR2E3 (human) agonism; Q9Y5X4; GST-NR2E3/biotin-RetCOR TR-FRET, 1536-well; 320,000 tested, 0.12% active; inhibition of corepressor binding, % at 4.78 µM; AID 2300;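 active = percent inhibition above the cutoff of mean plus 3 SD of all tested compounds, set per screening campaign, cut at about 20% in these data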;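 note: 0% = DMSO wells and 100% = biotin wells as full block of FRET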
# Target sequence (Q9Y5X4 whole entry, looked up): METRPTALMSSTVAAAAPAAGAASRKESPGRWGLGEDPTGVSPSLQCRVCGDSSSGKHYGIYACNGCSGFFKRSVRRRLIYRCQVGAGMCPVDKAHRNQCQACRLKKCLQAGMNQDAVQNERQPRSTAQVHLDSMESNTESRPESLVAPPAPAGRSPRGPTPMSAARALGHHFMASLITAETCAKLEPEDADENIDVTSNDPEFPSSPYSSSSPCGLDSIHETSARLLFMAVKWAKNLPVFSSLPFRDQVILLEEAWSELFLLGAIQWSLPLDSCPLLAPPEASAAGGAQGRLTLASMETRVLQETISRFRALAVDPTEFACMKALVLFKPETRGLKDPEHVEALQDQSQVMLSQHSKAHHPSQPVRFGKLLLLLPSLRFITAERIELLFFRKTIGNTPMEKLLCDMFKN
#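 Material: NR2E3–RetCOR corepressor complex | Quantity: 1.35 nM GST-tagged NR2E3 final | Schedule: 5 h at 4 °C | Replication: Singlicate compound wells | Reagent: RetCOR corepressor, biotinylated, 7 nM | Controls: Biotin wells as high control, 0.6% DMSO wells as low control | Signal: TR-FRET, Eu(K)-anti-GST donor, streptavidin-D2 acceptor, ex 340, em 617/671 nm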
# PP1 inh = PP1-alpha (human) inhibition in PP5 counter-screen. inhibition, % at 6.7 µM. 320,000 tested, 0.9% active. AID 2235. P62136. purified PP1alpha, OMFP fluorescence;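 active = inhibition above the mean inhibition of all tested compounds plus 3 SD, computed separately for each screening campaign, cut at about 15% in these data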
# PP5 inh = blocks human protein phosphatase 5 activity | purified PP5c, OMFP substrate fluorescence | inhibition, % at 6.7 µM | 320,000 tested, 0.18% active;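 active = inhibition above the campaign's mean inhibition across all tested compounds plus 3 SD, cut at about 9.5% in these data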;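 note: 0% = DMSO only and 100% = 100 µM cantharidin control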
# NR2E3 ag-2 = agonists of human NR2E3 nuclear receptor | CHO-S Gal4-NCOR/VP16-NR2E3 two-hybrid, luciferase | inhibition of corepressor binding, % at 3.98 µM | 360,000 tested, 0.35% active | AID 602229;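 active = inhibition above the mean of all tested compounds plus 3 SD, cut at about 70% in these data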;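 note: 0% = DMSO with NR2E3 transfected cells and 100% = cells lacking NR2E3 construct; higher means lower luciferase signal from less NR2E3 corepressor binding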
# NR2E3 ag conf = confirmation of human NR2E3 agonists | AID 624378 | 2,300 tested, 51% active | CHO-S mammalian two-hybrid NR2E3-NCOR, luciferase luminescence | shares compounds with NR2E3 ag-2 | inhibition, % at 3.98 µM;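 active = average inhibition above a cutoff equal to the mean inhibition of all tested compounds plus one SD, cut at about 70% in these data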;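 note: 0% = DMSO in NR2E3 cells and 100% = DMSO in cells lacking NR2E3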
# VP16 counter = counter-screen for NR2E3 agonists: GAL4-VP16 reporter inhibitors; 2,300 tested, 29% active; inhibition, % at 3.98 µM; shares compounds with NR2E3 ag-2; CHO-S GAL4-VP16 luciferase reporter, luminescence;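 active = mean inhibition above a cutoff equal to the average over all tested compounds plus one standard deviation, cut at about 70% in these data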;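 note: luciferase from a UAS reporter driven by GAL4-VP16 transactivation; 0% = DMSO with VP16-transfected cells and 100% = DMSO with cells lacking VP16; higher means less reporter light so more repression of VP16 activity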
# The depositor's hits bear a star; . = no result given.
SMILES,NR2E3 ag-1,PP1 inh,PP5 inh,NR2E3 ag-2,NR2E3 ag conf,VP16 counter
CCc1noc(C)c1C(=O)OCC(=O)N(CC)c1c(N)n(Cc2ccccc2)c(=O)[nH]c1=O,1.7,-6.2,2.7,9.9,.,.
C/C(=N\NC(=S)NCCc1ccccc1)c1ccc(Cl)cc1,-1.8,-4.0,0.1,54.4,20.3,-25.2
Cc1oc(-c2cccs2)cc1C(=O)N1CCCC(C)(C(=O)O)C1 (centres undefined),.,.,.,-30.4,.,.
Cc1ccc(C)c(S(=O)(=O)Nc2cc3c4c(c2)CCC(=O)N4CCC3)c1,-0.4,-2.9,3.9,57.1,27.6,-20.9
C=CCN1C(=O)S/C(=C/c2ccc(Sc3nc4ccccc4[nH]3)o2)C1=O,-1.6,0.4,1.9,49.9,81.2*,68.8
COc1ccc2sc(N(CCN(C)C)C(=O)c3cc(Cl)sc3Cl)nc2c1,0.9,-3.4,-0.6,-15.4,.,.
S=C(Nc1ccccc1)Nc1ccc(OCc2ccc(Cl)cc2Cl)cc1,3.0,-1.1,0.1,75.1*,65.5,61.4
CSCC[C@@H](CO)NC(=O)[C@H]1O[C@@H](n2ccc(N)nc2=O)[C@H](O)[C@@H]1O,.,.,.,-8.6,.,.
Cn1nnnc1Sc1ncnc2scc(-c3ccccc3Cl)c12,1.1,1.2,-0.2,66.4,34.2,52.0
Cc1ccc(-c2csc(N3CCC(NS(=O)(=O)c4ccc5c(c4)OCCO5)CC3)n2)cc1,0.4,1.6,2.9,88.6*,99.1*,89.4*
COc1ccc(C(=O)c2sc(Nc3ccccc3)nc2N)cc1OC,-2.1,0.8,3.4,102.1*,80.4*,61.5
Fc1ccc2[nH]c3c(NCc4ccccc4)ncnc3c2c1,-2.2,0.1,-4.8,90.0*,97.5*,86.8*
COc1ccc2cc(S(=O)(=O)NCc3cccnc3)ccc2c1,3.9,-5.2,1.7,57.1,25.8,37.8
N#C/C(=N\Nc1ccc(Cl)cc1)C(=O)c1ccsc1,-0.4,1.3,5.5,81.3*,100.0*,88.2*
O=C(COc1ccc(Cl)cc1)Nc1nnc(-c2ccc3c(c2)CCCC3)o1,-0.2,6.4,2.3,-17.5,.,.
COc1ccc(-c2nnc(SCC(=O)Nc3sc4c(c3C#N)CCCC4)n2-c2ccccc2)cc1,2.6,-2.3,1.9,3.4,.,.
CC(C)C[C@H]1CN([C@@H](CC(C)C)CN2CCC[C@@H]2CN2C(=S)NC[C@@H]2Cc2ccc(O)cc2)C(=S)N1CC1CCCCC1,.,.,.,40.0,.,.
CC(Oc1ccccc1)C(=O)Nc1nc(-c2ccccn2)cs1 (centres undefined),.,.,.,-1.5,.,.
COC1(OC)C(/C=C/c2ccc(C)cc2)C(C#N)(C#N)C1(OC)OC (centres undefined),-3.2,-0.6,2.3,77.1*,-30.6,6.7
Cn1c(=O)c2[nH]c(CCCCc3nc4ccccc4[nH]3)nc2n(C)c1=O,.,.,.,-16.2,.,.
Cc1ccc(-n2nc(C(=O)N3CCOCC3)cc2-c2ccc(Cl)cc2)cc1,0.6,2.6,6.8,6.0,.,.
Cc1c(CCOC(=O)C23CC4CC(CC(C)(C4)C2)C3)sc[n+]1Cc1ccccc1,0.4,2.4,0.4,31.4,.,.
CCN1/C(=C/c2sc(-c3ccccc3C)c[n+]2C)Sc2ccccc21,.,.,.,90.0*,99.2*,85.4*
O=C(NCc1ccc(F)cc1)c1cc(C2CCCCN2S(=O)(=O)c2ccc(F)cc2F)on1 (centres undefined),.,.,.,-34.8,.,.
Cc1ccc(CC(=O)Nc2ccncc2)cc1,1.8,-4.8,0.7,50.3,66.1,49.9
SMILES,NR2E3 ag-1,PP1 inh,PP5 inh,NR2E3 ag-2,NR2E3 ag conf,VP16 counter
Cc1ccc(S(=O)(=O)c2nnn3c2nc(NCCCN2CCCC2=O)c2ccccc23)cc1C,0.3,0.2,2.0,11.6,.,.
Cc1cccc(N2CCN(S(=O)(=O)c3ccc4c(c3)NC(=O)C(C)S4)CC2)c1C (centres undefined),-1.7,4.1,2.7,52.8,44.6,47.6
Cc1ccc(S(=O)(=O)N2[C@@H](c3ccc(C(C)(C)C)cc3)C(C(=O)O)=CC[C@H]2c2cccc(Cl)c2)cc1,.,.,.,83.8*,69.8,28.5
O=C(CC[C@H]1O[C@@H](n2ccc(=O)[nH]c2=O)[C@H](O)[C@@H]1O)NCCCc1ccccc1,.,.,.,-5.0,.,.
C#CCn1c(=NC(=O)CN2C(=O)CCC2=O)sc2cc(S(N)(=O)=O)ccc21,0.5,-3.1,1.5,12.3,.,.
Cc1ccc([C@H]2C(C(=O)O)=CC[C@@H](c3ccc(C(C)C)cc3)N2S(=O)(=O)c2ccc(C)cc2)cc1,.,.,.,92.2*,50.9,36.1
COc1ccc(CCN2C(=O)CSC2=Nc2ccc(C(C)C)cc2)cc1OC,1.6,-2.8,4.7,49.5,83.0*,74.7*
Cc1cc(S(=O)(=O)NCCC2=CCCCC2)ccc1Br,-3.3,0.4,0.9,-2.3,.,.
COc1cccc(CNC(=O)[C@@H]2CCCN2C(=O)[C@H]2CCCCN2C(=O)c2ccc(Cl)cc2)c1,.,.,.,46.9,.,.
N=C1SC(c2ccccc2)C(=O)N1c1ncc(Cc2ccccc2Cl)s1 (centres undefined),-1.2,15.6*,-1.4,57.8,59.0,20.4
Cc1ccc(/C=N/Nc2nncc(-c3ccccc3)n2)o1,-0.8,-2.6,1.7,-57.5,.,.
CC(Nc1ncnc2ccccc12)c1ccccc1 (centres undefined),5.6,0.3,1.7,75.2*,95.7*,90.5*
CC1CCCCN1S(=O)(=O)c1ccc(N(C(=O)c2cnccn2)C(C(=O)NC2CCCCC2)c2cccs2)cc1 (centres undefined),-2.3,-0.1,0.3,57.8,52.6,-3.6
S=C1SCN(Cc2cccnc2)CN1Cc1cccnc1,-3.2,1.8,4.3,-1.2,.,.
Cc1ccc(Nc2nc(N/N=C/c3c[nH]c4ccccc34)nc(N3CCOCC3)n2)cc1,-0.4,3.9,5.1,52.4,51.3,19.8
O=C(NC(Nc1nc2ccc([N+](=O)[O-])cc2s1)(C(F)(F)F)C(F)(F)F)c1cccnc1,0.2,-1.1,0.4,101.3*,98.0*,89.0*
Cn1c(N)c(C(=O)COC(=O)Cc2cccc(C(F)(F)F)c2)c(=O)n(C)c1=O,.,.,.,-44.9,.,.
Cc1ccc(-n2c(-c3nn(C)cc3Cl)n[nH]c2=S)cc1,3.3,-1.3,0.6,-27.3,.,.
COCCN1CCN(C(=O)c2ccc3nc(Cc4ccc(OC)c(OC)c4)oc3c2)CC1,3.5,0.1,-0.8,69.9,45.4,55.8
C[C@H](CO)N1C[C@H](C)[C@@H](CN(C)C(=O)Nc2ccc3c(c2)OCCO3)OCc2cnnn2CCCC1=O,.,.,.,62.7,7.8,-22.2
Cc1sc2ncn(CCn3cnc4sc(C)c(C)c4c3=O)c(=O)c2c1C,3.1,1.2,2.5,55.4,68.0,52.1
O=C(NCCCSc1ccccc1)c1cc(Br)ccc1O,.,.,.,87.4*,99.3*,90.2*
NS(=O)(=O)c1ccc(NC(=O)c2cc(-c3cccs3)nc3ccccc23)cc1,0.3,8.1,3.1,12.5,.,.
